# Experiment: Toxicity liver stage against HepG2, at 10uM
# Assay type: cell-based
# Design: test concentration 10 uM, cell line HepG2-A16-CD81EGFP
# Conditions: human, HepG2-A16-CD81EGFP cells; read-out: INHIBITION
# Method in brief: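 Uninfected HepG2-A16-CD81EGFP cells, 3 × 10^3 per well, 1536-well, plated on prespotted compound at 10 μM final, parasite-free screening media added to match infected plates; puromycin 10 μM positive, DMSO 0.5% negative; run in parallel with 48 h PbLuc assay at 37 °C, 5% CO2; viability by CellTiter-Glo luminescence, normalized to controls.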
row,SMILES,cytotoxicity at 10 µM [%]
1,CCCc1cc(CNC(=O)Cc2cc(C)no2)on1,-1.04
2,CSc1[nH]nc(NC(=O)c2ccncc2)c1C#N,10.6
3,Cc1cc2c(=O)n3c(nc2s1)CCN(Cc1cnc(C(C)C)nc1)CC3,10.5
4,C[C@@H]1CN(c2nc(N)nc3c2CCC3)C[C@]1(C)O,4.6
5,CC(C)(CNC(=O)C1CCCN(C(N)=O)C1)c1cccc(Cl)c1 (stereo unspecified),1.75
6,COCCN1CC2(CCN(Cc3ccco3)CC2)c2ccccc21,18.3
7,COc1ccc(CCNC(=O)NC2CCCC2)cc1OC,-10.9
8,O=C(NCC1CCN(c2ncccn2)CC1)c1cnccn1,2.84
9,OCC1(NCc2cnc(-c3cccs3)s2)CCOCC1,-1.99
10,CN(C)C(=O)c1ccc(OC2CCCC2)cc1,-3.51
11,CN1CCN(C[C@@H]2OC[C@H]3CN(CCc4ccccc4)CC[C@H]32)CC1,8.84
12,COC(=O)N1CCc2ccccc2C1C(=O)NCc1cccs1 (stereo unspecified),-0.634
13,Cc1ccccc1CS(=O)(=O)NCCCN1CCCCC1,19.4
14,O=C(c1ccnnc1)N1CC[C@@H](O)[C@@H]1Cc1ccccc1,5.03
15,CCN1CCNC(=O)C12CCN(C(=O)Cc1ccccn1)CC2,4.71
16,COCc1cncc2c1CCN(Cc1ccccn1)C2,-10.2
17,Cc1noc(C)c1CN1CC2(CCN(C(=O)c3ccc[nH]3)C2)CC1=O (stereo unspecified),6.27
18,CC(SCC(=O)N(C)CC(=O)NC1CC1)c1cc(F)ccc1F (stereo unspecified),8.13
19,Cn1nc(CN2CCCC2)c2c1CN(CC1CC1)CC2,-3.27
20,CN(Cc1cnn(C)c1)C(=O)C(c1ccccc1)N1CCSCC1 (stereo unspecified),5.21
21,Cc1ccc2nc(CN3CCN(C4CCCC4)C(=O)C3)cc(O)c2c1,-0.803
22,Cc1ncoc1C(=O)N1C[C@H]2CCC[C@@]2(COCc2cccnc2)C1,4.53
23,Cn1cnc2c1C(C(=O)N1CCCC1)N(S(C)(=O)=O)CC2 (stereo unspecified),6.22

row,SMILES,cytotoxicity at 10 µM [%]
1,CC(=O)N(C)Cc1ncn2c1CN(C(=O)C1CCCO1)CCC2 (stereo unspecified),-101
2,O=C(Nc1ccccc1-c1cccs1)N1CCOCC1,-5.01
3,CN(C)c1ccc(NC(=O)N2CCCCCC2c2ccncc2)cn1 (stereo unspecified),0.462
4,CSCc1noc(CNC(=O)C2CCN(C(=O)C3CCCC3)CC2)n1,9.98
5,Cc1cccc(NC2CCN(C(=O)Nc3cn[nH]c3)CC2)n1,-26.7
6,COc1cccc(F)c1C(C)NC(=O)NCc1ccnc(C)n1 (stereo unspecified),-10.9
7,CC(OCC1CC1)C(=O)Nc1nccn1Cc1ccccc1 (stereo unspecified),-6.79
8,CCC(CNC(=O)c1ccccc1OC)N1CCc2ccccc2C1 (stereo unspecified),12
9,COc1c(CNC2CCOc3c(Cl)cccc32)c(C)nn1C (stereo unspecified),28.9
10,O=C1NC[C@H]2CN(Cc3nccs3)CCN12,-4.9
11,O=C(c1ccco1)N1CC2(CCNCC2)c2cc(Cl)ccc21,0.199
12,COc1ccc(Cl)cc1NC(=O)CN1CCc2nc(NC(C)=O)sc2C1,-4.2
13,CC(=O)N1CC(=O)N(c2ccccc2)CC12CCN(Cc1ccoc1)C2 (stereo unspecified),-1.51
14,Cn1c(-c2ccc(F)cc2)cn2cc(C(=O)N3CC[C@@H](O)C3)nc2c1=O,11.1
15,Cc1nc(-c2ccsc2)ccc1C(=O)NCCN1CCOCC1,-10.2
16,COCCNC(=O)[C@H]1CO[C@H]2CCN(Cc3cccs3)C[C@H]2C1,-108
17,COCCN(C/C=C/c1ccccc1)Cc1nccs1,42.8
18,Cc1noc(C)c1CN1C[C@@H]2COC[C@H](C(=O)N3CCCCO3)[C@@H]2C1,-1.98
19,O=C(NCc1cnn2ccccc12)NC1CCCC1,-2.91
20,COCCN1CCN(Cc2ccc(Cl)cc2)[C@H]2CS(=O)(=O)C[C@H]21,-4.01
21,COc1ccc(C(=O)N(C2CC2)C2CC(=O)NC2=O)cc1 (stereo unspecified),-10.7
22,O=c1ncn(-c2ccc(F)cc2)c2ncccc12,0.946
23,Cc1cc(C)n(CC(=O)N(C)Cc2csc(-c3cccs3)n2)c(=O)n1,32.2

row,SMILES,cytotoxicity at 10 µM [%]
1,O=C(CCC(F)(F)F)N1CCCC(CO)(CC2CC2)C1 (stereo unspecified),2.75
2,CC1CCN(C(CNC(=O)CCn2cccn2)c2cccs2)CC1 (stereo unspecified),13.5
3,COCCNc1cc(-c2ccccc2CCN)c2cc[nH]c2n1,2.13
4,Cc1ncsc1C(=O)N1CCCC(n2cncn2)C1 (stereo unspecified),0.364
5,CC(=O)N1CCC(N2CC[C@H](c3nc4cc(C)ccc4o3)C2)CC1,2.84
6,CCc1cnc(NCCCN2CCC(O)CC2)nc1,3.44
7,CC(=O)N1CCc2nnc(C3CCCCN3CC3CCCCC3)n2CC1 (stereo unspecified),10.2
8,Cc1cc(C(=O)N2CCc3c(ncnc3N3CCOCC3)C2)[nH]n1,-5.92
9,COc1cc(C(=O)N2CCCC(n3ccnc3)C2)cc2c1OCCO2 (stereo unspecified),-5.28
10,CCC(C)NC(=O)Cn1ncc2c1c(C)nn2CC (stereo unspecified),3.24
11,CN(Cc1nnc(C2CC2)o1)C1CCN(CCc2cccs2)C1 (stereo unspecified),-2.01
12,CC(C)(C)c1cc(C(=O)N2CCOC(c3cnccn3)C2)[nH]n1 (stereo unspecified),2.02
13,Cn1c(C2CC2)nc2c1CCN(CCS(=O)(=O)c1ccccc1)C2,3.73
14,Cc1ccsc1C(CNC(=O)c1cc(=O)[nH]c(=O)[nH]1)N(C)C (stereo unspecified),8.99
15,CCOc1cc(CN2CCCC2)ccc1Oc1cccc(C#N)n1,-1.83
16,CN(c1ncc(S(N)(=O)=O)s1)C1CCc2ccccc2C1 (stereo unspecified),11.1
17,Cc1cc(CNC(=O)C(c2ccc(F)cc2)N(C)C)n[nH]1 (stereo unspecified),-15
18,O=C(NCCOc1ccc2c(c1)OCO2)C1CC(=O)N(C2CC2)C1 (stereo unspecified),-6.75
19,CC(=O)N1CCC(C)(c2nc(C)no2)CC1,-1.55
20,CC(NCc1ccc(-c2ccc(F)cc2)o1)c1nnc2n1CCC2 (stereo unspecified),-4.21
21,CCc1nc(C)c(C(=O)N(C)Cc2cnc3ccccn23)o1,-1.94
22,CN(CCCOc1ccccc1)Cc1nc2c(cnn2C)c(=O)[nH]1,-3.23
23,Cc1cc(CNC(=O)c2cnoc2C)c(C)o1,-6.32

row,SMILES,cytotoxicity at 10 µM [%]
1,COCCNC(=O)[C@H]1C[C@@H]2CCN(c3ccccc3)C[C@H]2O1,2.78
2,CC(CC(=O)Nc1ncn(CC(=O)N2CCCCCC2)n1)C1CC1 (stereo unspecified),5.75
3,COc1ccc(C(C(=O)O)N(C)CCN2CCOCC2)c(C)c1 (stereo unspecified),2.66
4,NC(=O)C1CCCN1Cc1cccc(NC(=O)c2ccsc2)c1 (stereo unspecified),16.3
5,CCc1cc(NCCNC(C)=O)nc(N2CCCC2)n1,-6.77
6,O=C(c1cc[nH]n1)N1CCC(c2cc(Nc3ccccn3)n[nH]2)CC1,-37.1
7,CN(C)c1ncccc1CNC(=O)N(Cc1ccccc1F)C1CC1,2.6
8,Fc1cccnc1N1CCC(NCc2cccc3cn[nH]c23)C1 (stereo unspecified),13.6
9,O=C(C1CCCOC1)N1CCc2ccc(F)cc21 (stereo unspecified),2.35
10,O=S(=O)(C1CC1)N1CCc2ncnc(-c3ccsc3)c2CC1,4.8
11,c1ccc(Cc2nnc(CN3CCn4c(nnc4C4CC4)C3)o2)cc1,-0.192
12,Cn1ncc2c1NC(=O)CC2c1ccc(O)cc1 (stereo unspecified),24.3
13,COCCN1C[C@@H]2[C@@H](OC)CCN(Cc3ccco3)[C@@H]2C1,2.37
14,O=C(NCCCn1cncn1)N1CCCCCC1,-7.1
15,c1ccc2[nH]c(C3CCN(Cc4nnc(C5CC5)o4)CC3)nc2c1,0.152
16,CCc1nc(CN2CCCN(c3nc4ccccc4o3)CC2)no1,-22.5
17,CC(C)(C)c1nc(CC(=O)NC2CCN(C3CC3)C2)cs1 (stereo unspecified),-9.25
18,CC(C)(O)CCc1cccc(C(=O)NCc2nccs2)c1,-50.7
19,COCC(=O)Nc1ccc(C)cc1-c1nc(C2CC2)no1,-3.67
20,Cc1nnc(CN2CCCC2c2c(C)nn(C)c2Cl)o1 (stereo unspecified),0.174
21,Cc1cc(C)c(CNC(=O)NCC2COCCO2)c(=O)[nH]1 (stereo unspecified),-3.81
22,Cc1cc(C(=O)Nc2ccnc(OC3CCOC3)c2)c(C)o1 (stereo unspecified),6.66
23,CC(C(=O)N1CCc2ccccc2C1)n1cc(Br)cn1 (stereo unspecified),-8.77

row,SMILES,cytotoxicity at 10 µM [%]
1,CC(=O)N1CCCC(c2nccnc2-c2ccc(CO)cc2)C1 (stereo unspecified),1.03
2,CS(=O)(=O)NC[C@H]1OC[C@@H]2CN(Cc3cccnc3)CC[C@@H]21,12.7
3,CC(C)CN1CCN(S(=O)(=O)c2cn(C)cn2)[C@H]2CS(=O)(=O)C[C@H]21,-4.07
4,COCCCNc1nc(CNC(=O)C2CCC2)cc(-c2ccco2)n1,-11
5,FC(F)(F)c1cccc(OC2CCN(Cc3ccccn3)CC2)c1,-0.609
6,COc1ccccc1S(=O)(=O)N1CCC(Oc2cccnn2)CC1,-7.33
7,CNC(=O)[C@H]1C[C@@H]2CN(S(=O)(=O)c3cccc(C)c3)C[C@@H]2N1C,1.59
8,CCOCC1CN(C(=O)c2ccncn2)Cc2cnn(C)c21 (stereo unspecified),-143
9,COc1ccc(-c2ccc(C(=O)O)c(F)c2)c(F)c1,-0.378
10,CN(Cc1cccnc1)[C@@H]1CN(Cc2nccn2C)[C@@H]2CCCO[C@H]12,-9.46
11,Cc1nc(NC(=O)CN2C(=O)c3ccccc3NC2C(C)C)sc1C (stereo unspecified),0.585
12,Cc1cc(N2CCC(N3CCOCC3)C2)n2nc(C)c(C)c2n1 (stereo unspecified),3.9
13,COc1c(C2CCCN2CC(=O)NCc2ccccn2)c(C)nn1C (stereo unspecified),-0.671
14,COc1ccc(OCCNc2cccc(C(=O)N3CCOCC3)c2)cc1,7.08
15,CSCCCNC(=O)c1coc(Cn2cnc3ccccc32)n1,-6.33
16,CN(C)CCn1ccnc1C1CCN(C(=O)CCc2ccncc2)CC1,-9.67
17,CC(C)(C)CNC(=O)c1ccc(C(=O)O)cn1,-4.01
18,CCC[C@@H]1CN(Cc2cc3c(cc2OC)OCO3)C[C@H]1C(=O)O,-2.7
19,COCCc1nc(CN2CC(C)(c3ccccc3)CCC2=O)no1 (stereo unspecified),-3.07
